Experimental data from ChEMBL document CHEMBL1159304, “Cryphonectric acid and other minor metabolites from a hypovirulent strain of Cryphonectria parasitica” (J Nat Prod, 2002).
The source made the active and inactive calls. The rule behind the calls is not given here.

What was measured:
[1] = test system: Solanum lycopersicum; experiment: Induction of necrotic symptoms in tomato leaves up to 2 mM by tomato seedling bioassay; assay type: functional, organism-based
How it was run: (§1)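 Tomato seedlings were conditioned 24 h in water, which was then replaced with filter-sterilized (0.2 µm) test solutions at 2, 0.2, 0.1 or 0.01 mM. Phytotoxic symptoms and root growth inhibition were scored at 24, 48 and 72 h. Each assay was run twice on 10 replicate seedlings.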

[2] = Cytotoxicity against bovine endothelial cells at 50 uM; assay type: cell-based, Bos taurus; conditions: cattle, endothelial cell
[3] = test system: Solanum lycopersicum; experiment: Inhibition of tomato seedling growth at 100 uM; assay type: functional; how it was run: as §1
[4] = Cytotoxicity against bovine endothelial cells at 12.5 uM; assay type: cell-based, Bos taurus; conditions: cattle, endothelial cell
[5] = test system: Endothelial cell; experiment: Antiangiogenic activity in bovine endothelial cells assessed as inhibition of cell migration at 12.5 uM; assay type: functional, cell-based; conditions: Bos taurus
[6] = test system: Endothelial cell; experiment: Antiangiogenic activity in bovine endothelial cells assessed as inhibition of cell migration at 50 uM; assay type: functional, cell-based; conditions: Bos taurus
[7] = test system: Solanum lycopersicum; experiment: Inhibition of tomato seedling growth at 10 uM; assay type: functional; parameters: scale not given: the % may be the effect or the level left; how it was run: as §1
[8] = test system: Solanum lycopersicum; experiment: Inhibition of tomato seedling growth at 200 uM; assay type: functional, organism-based; how it was run: as §1

Question: With `O=C(O)c1cc(O)c(C2OC(=O)c3c(O)cc(O)cc32)c(O)c1` (stereo not given) [CRYPHONECTRIC ACID] as the compound, how does the Activity [1] read?
Answer: inactive

Question: What about the Activity [2] of the same compound?
Answer: Non-toxic

Question: What about the Activity [3] of the same compound?
Answer: Active

Question: And the Activity [4]?
Answer: Non-toxic

Question: And the Activity [5]?
Answer: inactive

Question: What about the Activity [6] of the same compound?
Answer: inactive

Question: Which results are given for `COc1cc(O)c2c(=O)oc(CC(C)O)cc2c1` (stereo not given) [DIAPORTHIN]?
Answer: Activity [7]: 50%; Activity [1]: inactive; Activity [3]: 75%; Activity [8]: Active
